BindingDB's records for doi:10.1016/j.bmc.2010.02.001 (University of Alberta, 2010)

Target: LL-diaminopimelate aminotransferase, chloroplastic (Arabidopsis thaliana, UniProt Q93ZN9)
Experiment: Inhibition of Arabidopsis thaliana LL-DAP-AT expressed in Escherichia coli by aminobenzaldehyde-based assay
Outline: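 Recombinant C-terminal His6-tagged enzyme in 1 mL cells at 0.0043 mg/mL final. Final substrates: 8.5 mM 2-oxoglutarate, 7 mM 2-aminobenzaldehyde, 2.0 mM LL-DAP (racemic DAP), in 100 mM HEPES-KOH pH 7.6. Inhibitor in DMSO at 200, 100, 50, 25, 10 and 5 µM final. A440 read every 2 min for 200 min. Initial slopes compared with the DMSO control gave percentage inhibition, from which IC50 was calculated.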

Sequence of LL-diaminopimelate aminotransferase, chloroplastic (Q93ZN9 whole entry): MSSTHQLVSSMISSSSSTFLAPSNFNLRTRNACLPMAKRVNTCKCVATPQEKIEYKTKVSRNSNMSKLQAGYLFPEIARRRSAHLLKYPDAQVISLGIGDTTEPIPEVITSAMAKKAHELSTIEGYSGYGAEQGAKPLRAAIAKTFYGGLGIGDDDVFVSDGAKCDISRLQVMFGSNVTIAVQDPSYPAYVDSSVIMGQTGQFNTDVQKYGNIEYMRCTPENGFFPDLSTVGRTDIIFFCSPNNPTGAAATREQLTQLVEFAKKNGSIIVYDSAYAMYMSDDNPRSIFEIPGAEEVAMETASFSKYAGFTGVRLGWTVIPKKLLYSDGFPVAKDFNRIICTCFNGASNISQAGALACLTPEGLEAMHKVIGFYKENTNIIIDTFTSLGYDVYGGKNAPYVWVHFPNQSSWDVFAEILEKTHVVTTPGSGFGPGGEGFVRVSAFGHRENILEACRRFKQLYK

Compound: NC(N=NCc1ccc(-c2cccc([N+](=O)[O-])c2)o1)=N[N+](=O)[O-] [N'-nitro-2-((5-(3-nitrophenyl)furan-2-yl)methylene)hydrazinecarboximidamide]
- IC50: > 200 µM
